The values that follow come from ChEMBL document CHEMBL1150813, “Triterpene saponins from Vietnamese ginseng (Panax vietnamensis) and their hepatocytoprotective activity” (J Nat Prod, 2001).

Common to all, as to type: functional
Assay [1] concerns Hepatocyte. Description: Hepatoprotective activity against D-galactosamine/TNFalpha-induced cell death in mouse hepatocytes assessed cell survival rate at 50 uM administered before 30 mins of TNFalpha challenge measured after 18 hrs by MTT assay. Summed up: (§1)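 Primary mouse hepatocytes, isolated by collagenase perfusion, were cultured in William's E medium with 10% calf serum, dexamethasone and insulin at 1.5×10^4 cells/well. TNF-α (100 ng/mL) was added 30 min later. Viability was read by MTT after 18 h. Values are mean ± SD, n = 4 (normal and control n = 8), with Student's t-test versus control.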
Background: Tetrazolium dyes change colour on reduction, which living cells bring about.

For assay [2], the system named is Hepatocyte. Description: Hepatoprotective activity in mouse hepatocytes assessed protection against D-galactosamine/TNFalpha-induced cell death at 100 uM administered before 30 mins of TNFalpha challenge measured after 18 hrs. Summed up:
as §1

Assay [3] deals with Hepatocyte. Description: Hepatoprotective activity in mouse hepatocytes assessed protection against D-galactosamine/TNFalpha-induced cell death at 200 uM administered before 30 mins of TNFalpha challenge measured after 18 hrs. A digest of the protocol: as §1
In assay [4] the test system is Hepatocyte. Description: Hepatoprotective activity in mouse hepatocytes assessed protection against D-galactosamine/TNFalpha-induced cell death at 50 uM administered before 30 mins of TNFalpha challenge measured after 18 hrs. A digest of the protocol:
as §1

Assay [5] concerns Hepatocyte. Description: Hepatoprotective activity in mouse hepatocytes assessed inhibition of D-galactosamine/TNFalpha-induced cell death dosed administered before 30 mins of TNFalpha challenge measured after 18 hrs. A digest of the protocol: as §1
In assay [6] the test system is Hepatocyte. Put plainly: Hepatoprotective activity in mouse hepatocytes assessed inhibition of D-galactosamine/TNFalpha-induced cell death at 100 uM administered before 30 mins of TNFalpha challenge measured after 18 hrs. Summed up:
as §1

Assay [7] deals with Hepatocyte. Description: Hepatoprotective activity in mouse hepatocytes assessed inhibition of D-galactosamine/TNFalpha-induced cell death at 200 uM administered before 30 mins of TNFalpha challenge measured after 18 hrs. Summed up: as §1
Assay [8] deals with Hepatocyte. Description: Hepatoprotective activity in mouse hepatocytes assessed inhibition of D-galactosamine/TNFalpha-induced cell death at 50 uM administered before 30 mins of TNFalpha challenge measured after 18 hrs. Summed up: as §1
Assay [9] relates to Hepatocyte. Put plainly: Hepatoprotective activity against D-galactosamine/TNFalpha-induced cell death in mouse hepatocytes assessed cell survival rate at 100 uM administered before 30 mins of TNFalpha challenge measured after 18 hrs by MTT assay. Summed up:
as §1

In assay [10] the test system is Hepatocyte. Description: Hepatoprotective activity against D-galactosamine/TNFalpha-induced cell death in mouse hepatocytes assessed cell survival rate at 200 uM administered before 30 mins of TNFalpha challenge measured after 18 hrs by MTT assay. Summed up:
as §1

Structures are written as SMILES.

The term IC50 denotes the concentration that gives 50% inhibition. Lower therefore signals higher potency.

As for `CC(C)=CCC[C@](C)(O[C@@H]1O[C@H](CO[C@@H]2OC[C@H](O)[C@H](O)[C@H]2O)[C@@H](O)[C@H](O)[C@H]1O)[C@H]1CC[C@]2(C)[C@@H]1[C@H](O)C[C@@H]1[C@@]3(C)CC[C@H](O[C@@H]4O[C@H](CO)[C@@H](O)[C@H](O)[C@H]4O[C@@H]4O[C@H](CO)[C@@H](O)[C@H](O)[C@H]4O)C(C)(C)[C@@H]3CC[C@]12C` [GINSENOSIDE RB2], the Survival was 36.7% in [1], 44.7% in [9] and 60.3% in [10]. In addition, the Activity in [2] is 21%; in assay [3], 43.3%; in [4], 7.6%. The same compound showed an IC50 in assay [5] of 105 µM. Also, the “inhibition (INH)” value in assay [6] is 48.8%; in assay [7], 100.8%; in assay [8], 22.1%.
As to `CC(=O)OC[C@H]1O[C@@H](O[C@H]2C[C@]3(C)[C@H](C[C@@H](O)[C@@H]4[C@@H]([C@]5(C)CC[C@@H](C(C)(C)O)O5)CC[C@]43C)[C@@]3(C)CC[C@H](O)C(C)(C)[C@H]23)[C@H](O[C@@H]2OC[C@@H](O)[C@H](O)[C@H]2O)[C@@H](O)[C@@H]1O` [GINSENOSIDE R2], the Survival in assay [1] was 43.2%; in [9], 51.7%; in [10], 72.9%. Moreover, the Activity in [2] was 31.1%; in [3], 61.3%; in [4] it was 19%. The IC50 in [5] stood at 63.2 µM. Further, the “inhibition (INH)” value was determined as 72.9% in [6], 143.8% in assay [7] and 44.7% in assay [8].
Turning to `CC1(C)O[C@](C)([C@H]2CC[C@]3(C)[C@@H]2[C@H](O)C[C@@H]2[C@@]4(C)CC[C@H](O)C(C)(C)[C@@H]4[C@@H](O[C@@H]4O[C@H](CO)[C@@H](O)[C@H](O)[C@H]4O)C[C@]23C)CC[C@H]1O` [GINSENOSIDE R10], the Survival was determined as 41.1% in [1], 38.3% in [9] and 35.2% in assay [10]. Besides, the Activity in [2] turned out to be 12%; in assay [3] it was 7.6%; in [4], 16%. In addition, the “inhibition (INH)” value in [6] stood at 28%; in [7] it was 17.8%; in assay [8], 37.6%.
As to `CC(C)=CCC[C@](C)(O)[C@H]1CC[C@]2(C)[C@@H]1[C@H](O)C[C@@H]1[C@@]3(C)CC[C@H](O)C(C)(C)[C@@H]3[C@@H](O[C@@H]3O[C@H](CO)[C@@H](O)[C@H](O)[C@H]3O)C[C@]12C` [GINSENOSIDE RH1], the Survival in assay [1] is on record as 38.1%; in [9] it was 40.8%; in assay [10] it was 54%. In addition, the Activity in assay [2] was determined as 15.6%; in assay [3], 34.3%; in [4], 11.7%. The compound further returned an IC50 in assay [5] of 105 µM. Moreover, the “inhibition (INH)” value in [6] is 36.6%; in [7], 80.5%; in assay [8] it was 27.4%.
Take `CC(C)=CCC[C@](C)(O[C@@H]1O[C@H](CO[C@@H]2O[C@H](CO)[C@@H](O)[C@H](O)[C@H]2O)[C@@H](O)[C@H](O)[C@H]1O)[C@H]1CC[C@]2(C)[C@@H]1[C@H](O)C[C@@H]1[C@@]3(C)CC[C@H](O[C@@H]4O[C@H](CO)[C@@H](O)[C@H](O)[C@H]4O[C@@H]4O[C@H](CO)[C@@H](O)[C@H](O)[C@H]4O)C(C)(C)[C@@H]3CC[C@]12C` [GINSENOSIDE RB1]: the Survival was 34.4% in [1], 36% in assay [9] and 39.6% in assay [10]. In addition, the results for the Activity in assay [2], in assay [3] and in [4] were 8.5%, 13.7% and 6%, respectively. Moreover, the results for the “inhibition (INH)” value in assay [6], in assay [7] and in assay [8] were 19.8%, 31.9% and 14.3%, respectively.
`CC(C)=CCC[C@](C)(O[C@@H]1O[C@H](CO)[C@@H](O)[C@H](O)[C@H]1O)[C@H]1CC[C@]2(C)[C@@H]1[C@H](O)C[C@@H]1[C@@]3(C)CC[C@H](O)C(C)(C)[C@@H]3[C@@H](O[C@@H]3O[C@H](CO)[C@@H](O)[C@H](O)[C@H]3O[C@@H]3O[C@@H](C)[C@H](O)[C@@H](O)[C@H]3O)C[C@]12C` [GINSENOSIDE RE]: the Survival came to 36.4% in assay [1], 41.2% in [9] and 52.4% in assay [10]. Further, the values for the Activity in assay [2], in [3] and in assay [4] were 15.9%, 31.9% and 8.9%, respectively. This compound also displayed an IC50 in assay [5] of 119 µM. The “inhibition (INH)” value was 37% in assay [6], 74.3% in assay [7] and 21.1% in assay [8].
As for `CO[C@@](C)(CCC=C(C)C)[C@H]1CC[C@]2(C)[C@@H]1[C@H](O)C[C@@H]1[C@@]3(C)CC[C@H](O)C(C)(C)[C@@H]3[C@@H](O[C@@H]3O[C@H](CO)[C@@H](O)[C@H](O)[C@H]3O)C[C@]12C` [GINSENOSIDE RH5], in assay [1], the Survival came out at 36.9%. The Activity in [4] is 13.1%. For the same compound, the “inhibition (INH)” value in assay [6] is 27.9%; in [7] it was -24%; in assay [8] it was 23.5%.
Consider `CC(C)=CCC[C@](C)(O[C@@H]1O[C@H](CO)[C@@H](O)[C@H](O)[C@H]1O)[C@H]1CC[C@]2(C)[C@@H]1[C@H](O)C[C@@H]1[C@@]3(C)CC[C@H](O[C@@H]4O[C@H](CO)[C@@H](O)[C@H](O)[C@H]4O[C@@H]4O[C@H](CO)[C@@H](O)[C@H](O)[C@H]4O)C(C)(C)[C@@H]3CC[C@]12C` [GINSENOSIDE RD], for which the Survival worked out at 35.3% in assay [1], 35.9% in [9] and 41.8% in assay [10]. In addition, the figures for the Activity in assay [2], in [3] and in assay [4] were 8.4%, 16.8% and 7.4%, respectively. Also, the results for the “inhibition (INH)” value in assay [6], in assay [7] and in assay [8] were 19.5%, 39.1% and 17.5%, respectively.
Take `CC(C)=CC/C=C(\C)[C@H]1CC[C@]2(C)[C@@H]1[C@H](O)C[C@@H]1[C@@]3(C)CC[C@H](O)C(C)(C)[C@@H]3[C@@H](O[C@@H]3O[C@H](CO)[C@@H](O)[C@H](O)[C@H]3O)C[C@]12C` [GINSENOSIDE RH4]: the Survival in assay [1] worked out at 34%; in assay [9], 45%; in assay [10], 50%. Also, the Activity in [2] stood at 24.8%; in [3], 35.1%; in [4], 8%. Further, the IC50 in assay [5] worked out at 97 µM. Further, the “inhibition (INH)” value in assay [6] was 50.6%; in assay [7] it was 67.1%; in assay [8], 13.7%.
On to `CC(C)=CCC[C@](C)(O[C@@H]1O[C@H](CO[C@@H]2O[C@@H](CO)[C@H](O)[C@H]2O)[C@@H](O)[C@H](O)[C@H]1O)[C@H]1CC[C@]2(C)[C@@H]1[C@H](O)C[C@@H]1[C@@]3(C)CC[C@H](O[C@@H]4O[C@H](CO)[C@@H](O)[C@H](O)[C@H]4O[C@@H]4O[C@H](CO)[C@@H](O)[C@H](O)[C@H]4O)C(C)(C)[C@@H]3CC[C@]12C` [GINSENOSIDE RC], for which the Survival in [1] was determined as 32.1%; in [9] it was 31.4%; in assay [10], 26.7%. The Activity in assay [2] worked out at 1.9%; in [4] it was 3.2%. Besides, the “inhibition (INH)” value is 4.4% in assay [6], -11.3% in [7] and 6.7% in assay [8].
As for `C=C(C)C(=O)CC[C@](C)(O[C@@H]1O[C@H](CO)[C@@H](O)[C@H](O)[C@H]1O)[C@H]1CC[C@]2(C)[C@@H]1[C@H](O)C[C@@H]1[C@@]3(C)CC[C@H](O)C(C)(C)[C@@H]3[C@@H](O[C@@H]3O[C@H](CO)[C@@H](O)[C@H](O)[C@H]3O)C[C@]12C`, the values for the Survival in [1], in assay [9] and in [10] were 35.6%, 38.4% and 44.3%, respectively. Also, the Activity in [2] is given as 12%; in assay [3], 20.5%; in [4], 8.2%. Besides, the “inhibition (INH)” value in [6] was 28.3%; in assay [7] it was 48.2%; in assay [8], 19.2%.
